Measured values: ChEMBL document CHEMBL1800046, “Design, synthesis, and X-ray crystallographic studies of α-aryl substituted fosmidomycin analogues as inhibitors of Mycobacterium tuberculosis 1-deoxy-D-xylulose 5-phosphate reductoisomerase” (J Med Chem, 2011)

Tests used:
[1] = Inhibition of Mycobacterium tuberculosis DXR-catalyzed NADPH-dependent rearrangement and reduction of DXP to form MEP measured every 5 secs for 500 secs by spectrophotometric analysis
[2] = test system: Mycobacterium tuberculosis; experiment: Inhibition of Mycobacterium tuberculosis DXR-catalyzed NADPH-dependent rearrangement and reduction of DXP to form MEP at 100 uM measured every 5 secs for 500 secs by spectrophotometric analysis
Method in brief: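 Screened with inhibitor at 100 µM. Started by adding DXP, at 22 °C. A340 for NADPH read every 5 s over 500 s. Initial velocity from the linear slope, compared with the uninhibited reaction.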

[3] = test system: Mycobacterium tuberculosis; experiment: Antibacterial activity against Mycobacterium tuberculosis H37Rv ATCC 27294 after 14 days by microplate alamar blue assay; format: functional; conditions: H37Rv ATCC 27294, 336 h
Method in brief: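 Resazurin (Alamar blue) dye readout in 96-well format. Serially diluted compound added to a log-phase culture of M. tuberculosis H37Rv (ATCC 27294). MIC recorded in µg/ml.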

Row | Structure (SMILES) | IC50 [1] [µM] | inhibition [2] [%] | MIC [3] [µg/mL]
1 | CCOP(=O)(OCC)C(CCN(O)C=O)c1ccc(Cl)c(Cl)c1 (racemic) | > 100 | – | –
2 | CCOP(=O)(OCC)C(CCN(O)C(C)=O)c1ccc(Cl)c(Cl)c1 (racemic) | > 100 | – | –
3 | CCOP(=O)(O)C(CCN(O)C=O)c1ccc(Cl)c(Cl)c1 (racemic) | 38 | – | –
4 | CCOP(=O)(O)C(CCN(O)C(C)=O)c1ccc(Cl)c(Cl)c1 (racemic) | 22 | – | –
5 | O=CN(O)CCC(c1ccccc1Br)P(=O)(O)O (racemic) | 5.6 | 93 | > 32
6 | CC(=O)N(O)CCC(c1ccccc1Br)P(=O)(O)O (racemic) | 210 | 38 | > 32
7 | CC(=O)N(O)CCC(c1ccccc1C#N)P(=O)(O)O (racemic) | – | 30 | > 32
8 | CC(=O)N(O)CCC(c1ccccc1-c1cccnc1)P(=O)(O)O (racemic) | – | 20 | > 32
9 | CCOP(=O)(O)C(CCNC(C)=O)c1ccccc1-c1cccnc1 (racemic) | – | 20 | > 32
10 | CC(=O)N(O)CCC(c1ccccc1-c1cccs1)P(=O)(O)O (racemic) | – | 30 | > 32
11 | CC(=O)N(O)CCC(c1ccccc1CO)P(=O)(O)O (racemic) | 465 | 36 | > 32
12 | CC(=O)N(O)CCC(c1ccccc1C)P(=O)(O)O (racemic) | 205 | 55 | > 32
13 | COCc1ccccc1C(CCN(O)C(C)=O)P(=O)(O)O (racemic) | – | 30 | > 32
14 | CC(=O)N(O)CCC(c1ccccc1CCO)P(=O)(O)O (racemic) | 150 | 35 | > 32
15 | CC(=O)N(O)CCC1c2ccccc2COP1(=O)O (racemic) | – | 12 | > 32
16 | CC(=O)N(O)CCC(c1ccccc1)P(=O)(O)O (racemic) | 7.4 | 92 | > 32
17 | O=CN(O)CCCP(=O)(O)O [FOSMIDOMYCIN] | 0.08 | – | –
18 | CC(=O)N(O)CCCP(=O)(O)O [FR-900098] | 0.16 | – | –
